ChEMBL document CHEMBL4261600 (Eur J Med Chem, 2018)

How the values were obtained:
[1] = system: MOLM-13; assay: Antiproliferative activity against human MOLM13 cells after 72 hrs by Celltiter-Glo assay; assay type: functional; details: MOLM-13, 72 h
In short: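 Cells seeded at 3000/well in 96-well plates, exposed to serially diluted compound for 72 h at 37 °C, 5% CO2. Viability read by CellTiter-Glo luminescence and normalized to DMSO control. GI50 derived from curve fit, mean of three independent measurements. Culture media: DMEM/10% FBS for adherent lines; IMDM for MV4-11 and MEC-1/2; RPMI 1640 for suspension lines and CHL.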

[2] = Cmax in mouse at 10 mg/kg, po by LC-MS/MS analysis; assay type: ADME, organism-based; design: dose 10 mg/kg, route oral; details: in vivo
[3] = AUC (0 to t) in beagle dog at 2 mg/kg, iv by LC-MS/MS analysis; assay type: ADME, organism-based, Canis lupus familiaris; details: in vivo
In short: (§1)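 Non-compartmental PK. Male SD rats 190-210 g, mice and beagle dogs acclimatized one week, fasted 12 h with water, split into iv and po groups (mice 48, rats 6, dogs 6). iv 3/3/2 mg/kg (mice/rats/dogs); po 10/20/10 mg/kg; vehicle DMSO in 5% glucose water. Blood at 2 or 5 to 720 min; plasma protein-precipitated with methanol, caffeine internal standard, LC-MS/MS.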

[4] = AUC (0 to infinity) in mouse at 3 mg/kg, iv by LC-MS/MS analysis; assay type: ADME, organism-based; design: dose 3 mg/kg, route intravenous, time infinity; details: in vivo; in short: as §1
[5] = target: Activin receptor type-2B (Homo sapiens) (UniProt Q13705); assay: Binding affinity to wild-type human ACVR2B (H169 to D504 residues) expressed in bacterial expression system assessed as remaining unbound target protein level at 1000 nM by Kinomescan method relative to control
In short: (§2)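 Single-point competition binding screen across a panel of 468 kinases and mutants, with the inhibitor at 1 μM. Binding is read out as percent of a DMSO control, and targets below 1 percent control were classed as strong binders.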

[6] = target: Aurora kinase A (Homo sapiens) (UniProt O14965); assay: Binding affinity to wild-type human partial length AURKA (E122 to K401 residues) expressed in mammalian expression system assessed as remaining unbound target protein level at 1000 nM by Kinomescan method relative to control
Aurora kinase A (Homo sapiens), sequence (O14965 whole entry, the tested form may be a part): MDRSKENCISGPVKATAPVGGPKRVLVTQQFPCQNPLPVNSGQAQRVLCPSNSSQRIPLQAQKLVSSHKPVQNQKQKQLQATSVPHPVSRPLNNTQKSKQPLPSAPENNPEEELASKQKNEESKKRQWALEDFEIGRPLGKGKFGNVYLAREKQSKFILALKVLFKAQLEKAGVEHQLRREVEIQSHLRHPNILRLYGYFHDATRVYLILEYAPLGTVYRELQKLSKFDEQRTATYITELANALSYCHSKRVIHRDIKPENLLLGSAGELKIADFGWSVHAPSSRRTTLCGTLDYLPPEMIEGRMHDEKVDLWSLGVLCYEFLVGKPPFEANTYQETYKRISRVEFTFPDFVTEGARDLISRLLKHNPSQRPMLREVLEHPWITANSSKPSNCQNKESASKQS
In short: (§3)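 Profiled in a KINOMEscan binding panel with the inhibitor at a single concentration of 1 μM. Binding to each kinase was read out as percent of control, relative to a DMSO control. Strong binders were defined as those with a percent control value below 1.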

[7] = target: Bone morphogenetic protein receptor type-1A (Homo sapiens) (UniProt P36894); assay: Binding affinity to wild-type human partial length BMPR1A (Q214 to I532 residues) expressed in bacterial expression system assessed as remaining unbound target protein level at 1000 nM by Kinomescan method relative to control; in short: as §3
[8] = target: Serine/threonine-protein kinase 17A (Homo sapiens) (UniProt Q9UEE5); assay: Binding affinity to wild-type human partial length DRAK1 (R32 to E363 residues) expressed in bacterial expression system assessed as remaining unbound target protein level at 1000 nM by Kinomescan method relative to control
Serine/threonine-protein kinase 17A (Homo sapiens), sequence (Q9UEE5 whole entry, the tested form may be a part): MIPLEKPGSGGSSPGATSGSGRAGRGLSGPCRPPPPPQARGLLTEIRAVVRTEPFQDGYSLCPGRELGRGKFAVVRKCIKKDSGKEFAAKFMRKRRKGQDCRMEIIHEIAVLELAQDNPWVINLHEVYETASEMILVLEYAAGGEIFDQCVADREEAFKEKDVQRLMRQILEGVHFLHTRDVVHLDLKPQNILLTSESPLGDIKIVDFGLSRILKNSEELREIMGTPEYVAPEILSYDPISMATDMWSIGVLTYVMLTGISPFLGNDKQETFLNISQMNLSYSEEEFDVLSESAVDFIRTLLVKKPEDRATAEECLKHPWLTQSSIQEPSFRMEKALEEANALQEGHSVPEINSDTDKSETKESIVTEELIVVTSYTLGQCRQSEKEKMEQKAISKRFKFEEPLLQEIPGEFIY

[9] = target: Ephrin type-B receptor 2 (Homo sapiens) (UniProt P29323); assay: Binding affinity to wild-type human partial length EPHB2 (I597 to L902 residues) expressed in bacterial expression system assessed as remaining unbound target protein level at 1000 nM by Kinomescan method relative to control
[10] = target: Rhodopsin kinase GRK7 (Homo sapiens) (UniProt Q8WTQ7); assay: Binding affinity to wild-type human full length GRK7 (M1 to L553 residues) expressed in mammalian expression system assessed as remaining unbound target protein level at 1000 nM by Kinomescan method relative to control; in short: as §2
[11] = target: Tyrosine-protein kinase JAK1 (Homo sapiens) (UniProt P23458); assay: Binding affinity to wild-type human partial length JAK1 JH1 catalytic domain (V856 to K1154 residues) expressed in bacterial expression system assessed as remaining unbound target protein level at 1000 nM by Kinomescan method relative to control
In short: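 KINOMEscan binding panel of 468 kinases/mutants. Inhibitor was tested at a single concentration of 1 μM. Binding is reported as percent of control, defined relative to a DMSO control.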

[12] = system: Mast/stem cell growth factor receptor Kit (Homo sapiens), P10721 [L576P]; assay: Binding affinity to human partial length KIT L576P mutant (Y545 to D952 residues) expressed in bacterial expression system assessed as remaining unbound target protein level at 1000 nM by Kinomescan method relative to control
In short: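 KINOMEscan competition-binding profiling across the panel of 468 kinases and mutants, with inhibitor tested at 1 μM. Binding is expressed as percent of control, with DMSO as the reference control.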

[13] = target: Maternal embryonic leucine zipper kinase (Homo sapiens) (UniProt Q14680); assay: Binding affinity to wild-type human full length MELK (M1 to V651 residues) expressed in bacterial expression system assessed as remaining unbound target protein level at 1000 nM by Kinomescan method relative to control; in short: as §2
Maternal embryonic leucine zipper kinase (Homo sapiens), sequence (Q14680 whole entry, looked up, the tested form may be a part): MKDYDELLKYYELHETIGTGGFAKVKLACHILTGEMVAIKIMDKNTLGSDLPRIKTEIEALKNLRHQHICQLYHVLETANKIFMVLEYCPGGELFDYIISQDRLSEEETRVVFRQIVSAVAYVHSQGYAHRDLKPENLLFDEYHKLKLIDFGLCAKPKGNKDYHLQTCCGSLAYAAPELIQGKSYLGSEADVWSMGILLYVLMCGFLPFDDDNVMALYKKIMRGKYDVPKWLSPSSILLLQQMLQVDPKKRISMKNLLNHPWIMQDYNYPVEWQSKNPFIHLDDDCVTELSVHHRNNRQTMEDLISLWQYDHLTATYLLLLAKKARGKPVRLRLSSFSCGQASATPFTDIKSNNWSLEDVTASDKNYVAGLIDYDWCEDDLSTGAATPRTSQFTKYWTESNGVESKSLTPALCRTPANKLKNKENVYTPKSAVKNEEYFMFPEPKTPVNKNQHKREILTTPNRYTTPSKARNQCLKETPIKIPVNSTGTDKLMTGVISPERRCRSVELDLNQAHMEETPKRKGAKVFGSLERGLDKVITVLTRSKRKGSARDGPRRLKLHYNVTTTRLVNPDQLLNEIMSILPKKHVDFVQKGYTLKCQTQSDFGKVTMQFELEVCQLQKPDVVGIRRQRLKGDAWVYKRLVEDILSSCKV

[14] = target: SRSF protein kinase 2 (Homo sapiens) (UniProt P78362); assay: Binding affinity to wild-type human full length SRPK2 (M1 to S686 residues) expressed in bacterial expression system assessed as remaining unbound target protein level at 1000 nM by Kinomescan method relative to control; in short: as §3
SRSF protein kinase 2 (Homo sapiens), sequence (P78362 whole entry, looked up, the tested form may be a part): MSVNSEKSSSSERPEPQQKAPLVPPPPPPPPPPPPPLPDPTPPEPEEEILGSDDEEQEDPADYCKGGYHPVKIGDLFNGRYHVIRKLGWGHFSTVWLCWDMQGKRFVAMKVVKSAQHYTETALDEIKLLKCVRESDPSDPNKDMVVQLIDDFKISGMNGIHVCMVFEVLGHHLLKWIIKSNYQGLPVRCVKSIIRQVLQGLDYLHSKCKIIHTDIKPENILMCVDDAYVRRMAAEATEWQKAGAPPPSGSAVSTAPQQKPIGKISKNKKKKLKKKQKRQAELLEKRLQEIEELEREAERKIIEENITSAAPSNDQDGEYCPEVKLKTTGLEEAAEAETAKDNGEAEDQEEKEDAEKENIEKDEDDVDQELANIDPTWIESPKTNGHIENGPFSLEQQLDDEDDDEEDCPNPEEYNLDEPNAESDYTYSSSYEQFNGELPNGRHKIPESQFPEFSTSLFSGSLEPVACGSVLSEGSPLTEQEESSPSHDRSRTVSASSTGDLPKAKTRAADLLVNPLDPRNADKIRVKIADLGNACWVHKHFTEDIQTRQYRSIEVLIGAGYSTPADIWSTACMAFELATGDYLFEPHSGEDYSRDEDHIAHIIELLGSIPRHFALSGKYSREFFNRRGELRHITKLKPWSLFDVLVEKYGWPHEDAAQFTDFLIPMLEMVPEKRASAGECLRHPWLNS

[15] = target: Mitogen-activated protein kinase kinase kinase 7 (Homo sapiens) (UniProt O43318); assay: Binding affinity to wild-type human partial length TAK1 (M1 to Q303 residues) expressed in mammalian expression system assessed as remaining unbound target protein level at 1000 nM by Kinomescan method relative to control
Mitogen-activated protein kinase kinase kinase 7 (Homo sapiens), sequence (O43318 whole entry, the tested form may be a part): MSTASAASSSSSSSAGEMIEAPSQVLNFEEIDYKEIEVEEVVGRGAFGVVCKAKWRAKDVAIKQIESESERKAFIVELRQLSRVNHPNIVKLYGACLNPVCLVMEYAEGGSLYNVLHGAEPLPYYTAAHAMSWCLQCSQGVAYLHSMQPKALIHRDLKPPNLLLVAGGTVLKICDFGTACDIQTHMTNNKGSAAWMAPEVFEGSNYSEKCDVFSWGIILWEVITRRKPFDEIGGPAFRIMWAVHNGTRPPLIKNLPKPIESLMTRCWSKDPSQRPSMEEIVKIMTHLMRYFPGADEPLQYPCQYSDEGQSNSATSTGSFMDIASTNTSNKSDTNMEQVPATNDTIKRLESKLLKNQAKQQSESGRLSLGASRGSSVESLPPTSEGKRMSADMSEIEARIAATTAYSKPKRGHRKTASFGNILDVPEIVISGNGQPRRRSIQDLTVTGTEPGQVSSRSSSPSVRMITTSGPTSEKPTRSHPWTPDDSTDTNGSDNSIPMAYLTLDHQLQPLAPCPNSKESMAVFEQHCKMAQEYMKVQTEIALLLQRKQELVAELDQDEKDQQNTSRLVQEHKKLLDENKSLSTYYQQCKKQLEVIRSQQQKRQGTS

[16] = target: TGF-beta receptor type-2 (Homo sapiens) (UniProt P37173); assay: Binding affinity to wild-type human partial length TGFBR2 (I218 to K567 residues) expressed in bacterial expression system assessed as remaining unbound target protein level at 1000 nM by Kinomescan method relative to control
TGF-beta receptor type-2 (Homo sapiens), sequence (P37173 whole entry, the tested form may be a part): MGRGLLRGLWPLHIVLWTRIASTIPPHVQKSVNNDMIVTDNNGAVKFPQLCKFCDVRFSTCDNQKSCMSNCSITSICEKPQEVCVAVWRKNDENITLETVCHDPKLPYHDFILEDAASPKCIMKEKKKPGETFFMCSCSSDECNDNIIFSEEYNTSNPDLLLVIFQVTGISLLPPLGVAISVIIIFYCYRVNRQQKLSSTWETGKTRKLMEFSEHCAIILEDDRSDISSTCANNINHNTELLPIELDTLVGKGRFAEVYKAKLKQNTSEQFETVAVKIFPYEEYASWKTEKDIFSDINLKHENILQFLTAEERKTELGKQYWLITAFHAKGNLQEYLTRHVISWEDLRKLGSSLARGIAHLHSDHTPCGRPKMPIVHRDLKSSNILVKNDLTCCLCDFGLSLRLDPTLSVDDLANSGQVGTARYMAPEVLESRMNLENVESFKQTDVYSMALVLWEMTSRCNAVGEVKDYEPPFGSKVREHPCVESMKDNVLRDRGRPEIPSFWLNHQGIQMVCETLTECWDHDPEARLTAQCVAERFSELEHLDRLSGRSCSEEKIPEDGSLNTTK

[17] = target: Tyrosine-protein kinase receptor TYRO3 (Homo sapiens) (UniProt Q06418); assay: Binding affinity to wild-type human partial length TYRO3 (S497 to T814 residues) expressed in bacterial expression system assessed as remaining unbound target protein level at 1000 nM by Kinomescan method relative to control
Tyrosine-protein kinase receptor TYRO3 (Homo sapiens), sequence (Q06418 whole entry, the tested form may be a part): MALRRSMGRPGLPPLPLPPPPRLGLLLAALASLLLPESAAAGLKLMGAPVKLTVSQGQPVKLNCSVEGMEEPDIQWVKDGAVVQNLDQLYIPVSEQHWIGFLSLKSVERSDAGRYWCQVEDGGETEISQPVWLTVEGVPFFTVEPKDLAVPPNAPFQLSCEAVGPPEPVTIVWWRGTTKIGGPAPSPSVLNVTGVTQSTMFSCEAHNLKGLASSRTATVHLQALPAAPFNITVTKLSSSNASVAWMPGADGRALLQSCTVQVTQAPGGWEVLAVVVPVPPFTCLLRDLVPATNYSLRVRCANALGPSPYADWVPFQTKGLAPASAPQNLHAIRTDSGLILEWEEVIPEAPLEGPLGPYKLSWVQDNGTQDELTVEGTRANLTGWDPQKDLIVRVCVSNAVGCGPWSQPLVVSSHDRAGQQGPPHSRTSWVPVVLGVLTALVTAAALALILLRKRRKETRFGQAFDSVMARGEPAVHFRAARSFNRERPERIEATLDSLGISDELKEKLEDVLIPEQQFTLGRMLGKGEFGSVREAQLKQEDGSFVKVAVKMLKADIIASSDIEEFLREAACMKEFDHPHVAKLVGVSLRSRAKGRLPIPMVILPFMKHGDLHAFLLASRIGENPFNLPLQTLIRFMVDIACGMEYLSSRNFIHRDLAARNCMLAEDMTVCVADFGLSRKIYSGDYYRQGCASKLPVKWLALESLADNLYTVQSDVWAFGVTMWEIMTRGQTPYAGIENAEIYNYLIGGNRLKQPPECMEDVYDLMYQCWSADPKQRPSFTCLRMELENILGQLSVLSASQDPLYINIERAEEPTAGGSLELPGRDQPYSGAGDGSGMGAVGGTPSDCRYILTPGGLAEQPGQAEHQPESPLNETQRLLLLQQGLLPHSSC

[18] = target: Serine/threonine-protein kinase WNK3 (Homo sapiens) (UniProt Q9BYP7); assay: Binding affinity to wild-type human partial length WNK3 (M1 to D434 residues) expressed in mammalian expression system assessed as remaining unbound target protein level at 1000 nM by Kinomescan method relative to control
[19] = target: Cyclin-dependent kinase 5/CDK5 activator 1 (Homo sapiens, UniProt Q00535); assay: Inhibition of recombinant full length His/GST-tagged human CDK5/p25 expressed in baculovirus expression system
Cyclin-dependent kinase 5/CDK5 activator 1, sequence (Q00535 whole entry): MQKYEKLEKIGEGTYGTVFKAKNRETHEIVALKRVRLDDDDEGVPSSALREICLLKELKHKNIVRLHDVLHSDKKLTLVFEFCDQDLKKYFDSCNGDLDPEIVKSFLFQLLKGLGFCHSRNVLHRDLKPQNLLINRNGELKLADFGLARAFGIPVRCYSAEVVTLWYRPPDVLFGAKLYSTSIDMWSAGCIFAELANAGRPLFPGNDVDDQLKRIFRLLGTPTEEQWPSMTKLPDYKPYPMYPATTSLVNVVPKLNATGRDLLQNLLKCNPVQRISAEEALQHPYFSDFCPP
Cyclin-dependent kinase 5/CDK5 activator 1, sequence (Q15078 whole entry, further chain): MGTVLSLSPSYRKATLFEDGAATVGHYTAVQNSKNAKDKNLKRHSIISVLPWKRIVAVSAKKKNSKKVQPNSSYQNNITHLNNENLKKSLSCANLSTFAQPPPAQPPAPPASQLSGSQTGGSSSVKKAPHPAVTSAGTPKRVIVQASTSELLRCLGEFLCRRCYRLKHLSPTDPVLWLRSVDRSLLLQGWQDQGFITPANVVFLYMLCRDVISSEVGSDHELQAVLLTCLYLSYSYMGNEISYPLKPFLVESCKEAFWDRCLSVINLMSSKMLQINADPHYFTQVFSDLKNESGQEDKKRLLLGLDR

COCCN[C@H]1CC[C@H](Nc2cc(-c3csc(NCC4(C#N)CCOCC4)n3)c(Cl)cn2)CC1
GI50 [1]: 0.012 µM | Cmax [2]: 116 ng/mL | AUC(0-t) [3]: 2010 ng·h/mL | AUC(0-inf) [4]: 408 ng·h/mL | Activity [5]: 98% | Activity [6]: 100% | Activity [7]: 98% | Activity [8]: 100% | Activity [9]: 82% | Activity [10]: 100% | Activity [11]: 99% | Activity [12]: 90% | Activity [13]: 75% | Activity [14]: 100% | Activity [15]: 100% | Activity [16]: 100% | Activity [17]: 68% | Activity [18]: 97% | IC50 [19]: 4.64 µM
